Measured values published in ChEMBL document CHEMBL4038332, “Substituted N-Phenyl-5-(2-(phenylamino)thiazol-4-yl)isoxazole-3-carboxamides Are Valuable Antitubercular Candidates that Evade Innate Efflux Machinery” (J Med Chem, 2017).
pIC50: −log10 of the molar value. In brackets after ≈: the same amount, converted by molar mass.

How the values were obtained:
[1] = test system: Mycobacterium tuberculosis; assay: Antimycobacterial activity against wild type Mycobacterium tuberculosis H37Rv incubated for 14 days by broth microdilution assay; format: functional; conditions: 336 h
[2] = Half life in human liver microsomes at 1 uM by HPLC-MS/MS analysis; format: ADME, microsome
Method in brief: (§1)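 Compound at 1 µM incubated 60 min at 37 °C with pooled HLM (1 mg protein/mL) and an NADPH-regenerating system in 100 mM PBS pH 7.4, after 5 min preheating. Sampled at 0, 15, 30, 60 min, quenched with two volumes of acetonitrile, centrifuged, and supernatant analysed by HPLC-MS/MS. CLint = (0.693/t1/2) × (mL incubation/mg microsomes) × 45 mg/g liver × 20 g liver/kg.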

[3] = Intrinsic clearance in human liver microsomes at 1 uM by HPLC-MS/MS analysis; format: ADME, microsome; conditions: read-out: CLH; method in brief: as §1
[4] = test system: Mycobacterium tuberculosis; assay: Antimycobacterial activity against wild type Mycobacterium tuberculosis H37Rv incubated for 14 days in presence of Thioridazine by broth microdilution assay; format: functional; conditions: 336 h
Pseudomonas aeruginosa = assay: Antibacterial activity against Pseudomonas aeruginosa ATCC 27853 after 24 hrs by spectrophotometric analysis; format: functional; conditions: ATCC 27853, 24 h
Method in brief: (§2)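 Log-phase culture in Mueller Hinton broth at 37 °C with shaking for 3-4 h, pelleted, adjusted at 600 nm in 10 mM phosphate buffer pH 7. Final inoculum approx. 5 × 10^5 CFU/mL. Twofold serial dilutions, final 100 to 0.2 µg/mL. Aerobic incubation 24 h at 37 °C. MIC is the lowest concentration with no visible growth, also read by resazurin (no blue-to-pink change).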

Enterococcus faecium = assay: Antibacterial activity against Enterococcus faecium ATCC 35667 after 24 hrs by spectrophotometric analysis; format: functional; conditions: ATCC 35667, 24 h; method in brief: as §2
[5] = test system: Mycobacterium tuberculosis; assay: Antimycobacterial activity against wild type Mycobacterium tuberculosis H37Rv incubated for 14 days in presence of Verapamil by broth microdilution assay; format: functional; conditions: 336 h
[6] = test system: Mycobacterium tuberculosis H37Rv; assay: Inhibition of efflux pump in wild type Mycobacterium tuberculosis H37Rv assessed as increase in accumulation of ethidium bromide by measuring relative final fluorescence index at 2.6 uM measured every second for 60 mins in absence of glucose by real time fluorimetric method
Staphylococcus aureus = assay: Antibacterial activity against Staphylococcus aureus ATCC 25923 after 24 hrs by spectrophotometric analysis; format: functional; conditions: ATCC 25923, 24 h; method in brief: as §2
[7] = Cytotoxicity against human MDM cells assessed as reduction in cell viability after 3 days by AlamarBlue assay; format: cell-based; conditions: 72 h
Method in brief: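 Macrophages came from healthy donors' PBMC (Ficoll gradient), differentiated 7 days in RPMI-1640/10% FCS with 20 ng/mL M-CSF at 37 °C, 5% CO2. 5 × 10^4 cells/well exposed to compounds for 3 days. Viability by AlamarBlue fluorescence (ex 540/35, em 590/20). IC50 taken as the highest concentration leaving 50% of cells viable relative to control.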

[8] = test system: Mycobacterium tuberculosis; assay: Antimycobacterial activity against nonreplicating Mycobacterium tuberculosis H37Rv ATCC 27924 incubated for 5 days under hypoxic condition followed by 2 days incubation under normal atmosphere by MTT dye based broth microdilution assay; format: functional
Method in brief: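 Mtb H37Rv ATCC27924 adapted to hypoxia: grown in 8 mL MB7H9, tubes tightly capped and sealed, standing at 37 °C for 8 weeks; methylene blue (final 1.5 µg/mL) monitored O2 depletion. Cells exposed to varying compound concentrations 5 days at 37 °C in anaerobic jar (indicator strip), then 2 days normal atmosphere recovery; MTT to final 2.5%, overnight at room temperature; MIC = lowest concentration with no colour change; triplicate.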

Candida albicans = assay: Antifungal activity against Candida albicans ATCC 11006 after 48 hrs by spectrophotometric analysis; format: functional; conditions: ATCC 11006, 48 h
Method in brief: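 Broth microdilution in RPMI per CLSI M27-A3. Inoculum adjusted to 0.5 McFarland in phosphate buffer, diluted to about 10^3 CFU/mL final and used within 30 min. Compounds at final 100 to 0.2 µg/mL (twofold). Aerobic incubation 48 h at 37 °C. MIC is the lowest concentration without visible growth, also checked by resazurin colour change.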

Escherichia coli = assay: Antibacterial activity against Escherichia coli ATCC 25922 after 24 hrs by spectrophotometric analysis; format: functional; conditions: ATCC 25922, 24 h; method in brief: as §2
[9] = Selectivity index, ratio of IC50 for human MDM cells to MIC90 for Mycobacterium tuberculosis H37Rv; format: toxicity; conditions: read-out: Selectivity Index

Row | Compound | MIC90 [1] | other results
1 | Cc1sc(Nc2cc(Cl)cc(Cl)c2)nc1-c1csc(Nc2cc(Cl)cc(Cl)c2)n1 | > 64 µg/mL | 
2 | Cc1ccc(Nc2nc(-c3cc(C(=O)O)no3)cs2)cc1 | > 64 µg/mL | half-life at 1 µM [2]: 14.3 min; CLint scaled at 1 µM [3]: 43.7 mL/min/kg
3 | CCOC(=O)c1cc(-c2csc(Nc3ccc(C)cc3)n2)on1 | 1.5 to 3 µM | half-life at 1 µM [2]: < 1 min; CLint scaled at 1 µM [3]: > 400 mL/min/kg
4 | CCOC(=O)c1cc(-c2csc(Nc3ccc(C)cc3)n2)n(C)n1 | 16 to 32 µg/mL | 
5 | Cc1ccc(Nc2nc(-c3cc(C(=O)Nc4ccccn4)no3)cs2)cc1 | 0.16 to 0.32 µM | MIC90 [4]: 1 µg/mL; MIC90 (Pseudomonas aeruginosa): 100 µg/mL (≈ 265 µM); half-life at 1 µM [2]: 16.1 min; MIC90 (Enterococcus faecium): 100 µg/mL (≈ 265 µM); MIC90 [5]: 2 µg/mL; Activity index [6]: 0.17; MIC90 (Staphylococcus aureus): 100 µg/mL (≈ 265 µM); pIC50 [7]: 3.85; MIC90 [8]: 1 µg/mL (≈ 2.65 µM); MIC90 (Candida albicans): 100 µg/mL (≈ 265 µM); CLint scaled at 1 µM [3]: 38.8 mL/min/kg; MIC90 (Escherichia coli): 100 µg/mL (≈ 265 µM)
6 | CCN(CC)C(=O)c1cc(-c2csc(Nc3ccc(C)cc3)n2)n(C)n1 | > 64 µg/mL | 
7 | Cn1nc(C(=O)O)cc1-c1csc(Nc2cc(Cl)cc(Cl)c2)n1 | > 64 µg/mL | 
8 | Clc1cc(Cl)cc(Nc2nc(-c3c[nH]nn3)cs2)c1 | > 64 µg/mL | 
9 | Cc1ccc(Nc2nc(-c3cc(C(=O)Nc4ccccc4)no3)cs2)cc1 | 0.33 to 0.66 µM | MIC90 [4]: 2 µg/mL; MIC90 (Pseudomonas aeruginosa): 100 µg/mL (≈ 266 µM); selectivity ratio [9]: > 500; half-life at 1 µM [2]: 35.1 min; MIC90 (Enterococcus faecium): 100 µg/mL (≈ 266 µM); MIC90 [5]: 2 µg/mL; Activity index [6]: 0.22; MIC90 (Staphylococcus aureus): > 100 µg/mL; pIC50 [7]: 3.73; MIC90 [8]: 1 µg/mL (≈ 2.66 µM); MIC90 (Candida albicans): > 100 µg/mL; CLint scaled at 1 µM [3]: 17.8 mL/min/kg; MIC90 (Escherichia coli): 100 µg/mL (≈ 266 µM)
10 | Cc1ccc(Nc2nc(-c3cc(C(=O)O)nn3C)cs2)cc1 | > 64 µg/mL | 
11 | CC(=O)c1nc(Nc2cc(Cl)cc(Cl)c2)sc1C | > 64 µg/mL | 
12 | Cc1ccc(Nc2nc(-c3cc(C(=O)NC45CC6CC(CC(C6)C4)C5)no3)cs2)cc1 | > 64 µg/mL | 
13 | Cc1ccc(Nc2nc(-c3cc(CO)no3)cs2)cc1 | 16 to 32 µg/mL | 
14 | CCOC(=O)c1cc(-c2csc(Nc3cc(Cl)cc(Cl)c3)n2)n(C)n1 | > 64 µg/mL | 
15 | CC(=O)c1nc(Nc2ccc(C)cc2)sc1C | > 64 µg/mL | 
16 | Cc1ccc(Nc2nc(-c3ccncc3)cs2)cc1 | > 64 µg/mL | 
17 | COc1ccc(-c2cc(-c3csc(Nc4cc(Cl)cc(Cl)c4)n3)on2)cc1 | > 64 µg/mL | 
18 | Cc1ccc(Nc2nc(-c3nc(Nc4ccc(C)cc4)sc3C)cs2)cc1 | 4 to 8 µg/mL | 

Row | Compound | MIC90 [1] | other results
19 | Cc1ccc(Nc2nc(-c3cc(C(=O)N4CCCCC4)no3)cs2)cc1 | 16 to 32 µg/mL | 
20 | Cc1ccc(Nc2nc(-c3cc(C(N)=O)no3)cs2)cc1 | > 64 µg/mL | 
21 | Clc1cc(Cl)cc(Nc2nc(-c3ccncc3)cs2)c1 | > 64 µg/mL | 
22 | O=C(NC12CC3CC(CC(C3)C1)C2)c1cc(-c2csc(Nc3cc(Cl)cc(Cl)c3)n2)on1 | > 64 µg/mL | 
23 | Cc1ccc(Nc2nc(-c3cc(-c4nccs4)no3)cs2)cc1 | > 64 µg/mL | 
24 | COc1ccc(-c2cc(-c3csc(Nc4ccc(C)cc4)n3)on2)cc1 | 4 to 8 µg/mL | 
25 | CCN(CC)C(=O)c1cc(-c2csc(Nc3ccc(C)cc3)n2)on1 | 16 to 32 µg/mL | 
26 | CCN(CC)C(=O)c1cc(-c2csc(Nc3cc(Cl)cc(Cl)c3)n2)n(C)n1 | > 64 µg/mL | 
27 | CCOC(=O)c1cc(-c2csc(Nc3cc(Cl)cc(Cl)c3)n2)on1 | 4 to 8 µg/mL | half-life at 1 µM [2]: 3.3 min; CLint scaled at 1 µM [3]: 189 mL/min/kg
28 | NNC(=O)c1ccncc1 [ISONIAZID] | 0.22 to 0.44 µM | 
29 | Cc1ccc(Nc2nc(-c3nc(N)sc3C)cs2)cc1 | 16 to 32 µg/mL | 
30 | O=C(Nc1ccccc1)c1cc(-c2csc(Nc3cc(Cl)cc(Cl)c3)n2)on1 |  | selectivity ratio [9]: > 500
31 | CNC(=O)c1cc(-c2csc(Nc3ccc(C)cc3)n2)on1 | > 64 µg/mL | 
32 | COc1ccc(-c2csc(Nc3ccc(C)cc3)n2)cc1 | 3.8 µg/mL | 
33 | O=C(O)c1cc(-c2csc(Nc3cc(Cl)cc(Cl)c3)n2)on1 | > 64 µg/mL | 
34 | c1cc(Nc2nc(-c3ccncc3)cs2)ccn1 | > 64 µg/mL | 
35 | Cc1sc(N)nc1-c1csc(Nc2cc(Cl)cc(Cl)c2)n1 | 8 to 16 µg/mL | 
